Laboratory results as given in ChEMBL document CHEMBL1145113, “Synthesis and crystal structures of substituted benzenes and benzoquinones as tissue factor VIIa inhibitors” (J Med Chem, 2003).

Legend:
Coagulation factor X = Coagulation factor X (Homo sapiens, UniProt P00742); assay: Inhibitory activity against coagulation factor X was determined
Outline: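 Human factor Xa at 0.3 nM with 0.15 mM S-2765 in 50 mM Tris-HCl pH 8.0, 100 mM NaCl, 0.1% BSA. A405 background was read immediately, then hydrolysis rate (p-nitroaniline release at 405 nm) after 60 min at room temperature. Seven concentrations in duplicate; % inhibition vs control; IC50 by four-parameter logistic fit.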

Coagulation factor VII = target: T1, Coagulation factor VII (Homo sapiens, UniProt P08709); assay: Inhibitory activity against coagulation factor VII was determined
T1 sequence (P08709 whole entry): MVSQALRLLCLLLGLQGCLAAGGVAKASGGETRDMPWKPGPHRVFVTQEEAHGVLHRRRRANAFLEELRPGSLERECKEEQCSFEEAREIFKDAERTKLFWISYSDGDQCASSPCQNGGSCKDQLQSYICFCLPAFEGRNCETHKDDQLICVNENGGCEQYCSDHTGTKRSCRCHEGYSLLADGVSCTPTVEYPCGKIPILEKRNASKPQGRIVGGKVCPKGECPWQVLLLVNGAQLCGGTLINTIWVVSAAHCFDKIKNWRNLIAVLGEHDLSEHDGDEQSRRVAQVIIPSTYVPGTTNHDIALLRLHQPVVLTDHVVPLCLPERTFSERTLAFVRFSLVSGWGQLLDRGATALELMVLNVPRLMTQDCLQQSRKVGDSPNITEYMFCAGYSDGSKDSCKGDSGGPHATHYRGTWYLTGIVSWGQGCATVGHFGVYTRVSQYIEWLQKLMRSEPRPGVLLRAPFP

Thrombin (Homo sapiens) = assay: Inhibitory activity against thrombin was determined at a concentration of 30 uM

Chain of Coagulation factor X (P00742 41-179 limits assumed): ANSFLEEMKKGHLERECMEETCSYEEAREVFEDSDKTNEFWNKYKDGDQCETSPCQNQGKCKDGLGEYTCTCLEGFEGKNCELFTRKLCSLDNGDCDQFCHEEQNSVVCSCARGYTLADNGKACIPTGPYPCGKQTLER
Chain of Coagulation factor X (P00742 235-488 limits assumed): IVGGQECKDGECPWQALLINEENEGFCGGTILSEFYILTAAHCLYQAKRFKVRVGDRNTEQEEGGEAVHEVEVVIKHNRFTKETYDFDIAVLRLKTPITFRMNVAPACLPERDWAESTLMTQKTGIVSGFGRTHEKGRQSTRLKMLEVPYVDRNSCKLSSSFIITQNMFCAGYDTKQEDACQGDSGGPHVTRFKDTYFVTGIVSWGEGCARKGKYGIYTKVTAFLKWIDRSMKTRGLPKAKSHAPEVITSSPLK

| IC50 (Coagulation factor X) [µM] | IC50 (Coagulation factor VII) [µM] | inhibition (Thrombin (Homo sapiens)) [%] | SMILES |
| --- | --- | --- | --- |
| > 30 | > 30 | 22 | N=C(N)c1ccc(CNC(=O)c2cc(NS(=O)(=O)Cc3ccccc3)ccc2Sc2ccccc2)cc1 |
| > 30 | > 30 |  | O=C(Cc1c(F)ccc(NS(=O)(=O)Cc2ccccc2)c1F)NCCCn1ccnc1 |
| > 30 | 2.5 |  | CC(C)Nc1ccc(-c2ccccc2)c(CC(=O)NCc2ccc(C(=N)N)cc2)c1O |
| > 30 |  |  | CC(C)Nc1ccc(-c2cccc(N)c2)c(CC(=O)NCc2ccc(C(=N)N)cc2)c1F |
| > 30 |  |  | N=C(N)c1ccc(CNC(=O)Cc2c(-c3ccccc3)ccc(NCCc3ccccc3)c2F)cc1 |
|  | 0.5 |  | N=C(N)c1ccc(CNC(=O)Cc2c(-c3cccc(N)c3)ccc(NCc3ccccc3)c2F)cc1 |
| > 30 |  |  | COc1c(NC(C)C)ccc(-c2ccccc2)c1CC(=O)NCc1ccc(C(=N)N)cc1 |
|  | > 30 |  | CN(C)c1ccc(CNC(=O)Cc2c(F)ccc(NS(=O)(=O)Cc3ccccc3)c2F)cc1 |
| > 30 |  |  | N=C(N)c1ccc(CNC(=O)Cc2c(-c3ccccc3)ccc(NCCc3ccccc3)c2O)cc1 |
| > 30 | > 30 |  | O=C(Cc1c(F)ccc(NS(=O)(=O)Cc2ccccc2)c1F)NCC1CCNCC1 |
|  | > 30 |  | O=C(NCC1CCNCC1)c1cc(NS(=O)(=O)Cc2ccccc2)ccc1Sc1ccccc1 |
|  | > 30 |  | O=C(Cc1c(F)ccc(NS(=O)(=O)Cc2ccccc2)c1F)NCc1ccncc1 |
| > 30 |  |  | N=C(N)c1ccc(CNC(=O)Cc2c(F)ccc(NCCc3ccccc3)c2F)cc1 |
|  | > 30 |  | N=C(N)c1cccc(CNC(=O)Cc2c(F)ccc(NS(=O)(=O)Cc3ccccc3)c2F)c1 |
| > 30 | > 30 |  | O=C(NCc1ccncc1)c1cc(NS(=O)(=O)Cc2ccccc2)ccc1Sc1ccccc1 |
| > 30 | > 30 |  | N=C(N)c1ccc(CNC(=O)Cc2c(F)ccc(NS(=O)(=O)Cc3ccccc3)c2F)cc1 |
| > 30 | > 30 |  | N=C(N)NCCCCCNC(=O)Cc1c(F)ccc(NS(=O)(=O)Cc2ccccc2)c1F |
| > 30 | > 30 |  | CN(C)c1ccc(CNC(=O)c2cc(NS(=O)(=O)Cc3ccccc3)ccc2Sc2ccccc2)cc1 |
